The record followed here is ChEMBL document CHEMBL3576840, “Helical Antimicrobial Sulfono-γ-AApeptides” (J Med Chem, 2015).

Series [1] relates to Staphylococcus aureus. Description: Antimicrobial activity against methicillin-resistant Staphylococcus aureus ATCC 33592 after 16 hrs. Format: functional. The conditions noted are these: ATCC 33592, 16 h.
Series [2] relates to Staphylococcus epidermidis. The series is described as follows: Antimicrobial activity against methicillin-resistant Staphylococcus epidermidis RP62A after 16 hrs. It counts as functional.
Another series relates to Enterococcus faecalis. Description: Antimicrobial activity against Enterococcus faecalis ATCC 700802 after 16 hrs. The conditions noted are these: ATCC 700802, 16 h. It counts as functional. An outline of the steps:
(§1)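 Broth microdilution: overnight cultures were reinoculated at 1:100, grown to mid-log phase, and diluted to 1 × 10^6 CFU/mL. Cells were mixed 1:1 with serial dilutions […] and incubated 16 h at 37 °C, then read at 600 nm. MIC is the lowest concentration with no growth. Repeated multiple times, in duplicate.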

The next series deals with Pseudomonas aeruginosa. The series is described as follows: Antimicrobial activity against Pseudomonas aeruginosa ATCC 27853 after 16 hrs. Format: functional. The conditions noted are these: ATCC 27853, 16 h. Put shortly:
as §1

Series [3] has as its system Escherichia. The series is described as follows: Antimicrobial activity against Escherichia ATCC 25922 after 16 hrs. It counts as functional. The following applies: ATCC 25922, 16 h. Put shortly: as §1
Series [4] is described as follows: Induction of hemolysis in human RBCs incubated for 1 hr. It counts as cell-based, Erythrocyte. The conditions noted are these: red blood cells. Put shortly:
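Fresh K2EDTA human RBCs were washed in PBS until the supernatant was clear and diluted to a 5% v/v suspension. This was mixed with equal volumes of compound dilutions for 1 h at 37 °C, centrifuged, and supernatant absorbance read at 360 nm. Hemolysis was normalized between PBS (0%) and 2% Triton X-100 (100%) controls. At least three repeats, in duplicate.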

Series [5] deals with Staphylococcus aureus. Description: Induction of membrane disruption in methicillin-resistant Staphylococcus aureus ATCC 33592 at 10 ug/ml incubated for 2 hrs by DAPI and propidium iodide staining based fluorescence microscopy. Format: functional, organism-based. Put shortly:
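Mid-log bacteria treated with compound (10 μg/mL) at 37 °C for 2 h, pelleted, washed, stained with PI (5 μg/mL) then DAPI (10 μg/mL) for 15 min on ice; untreated cells as control; imaged by fluorescence microscopy under 100× oil immersion; PI uptake taken as membrane damage; three repeats.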

Series [6] concerns Escherichia. The series is described as follows: Induction of membrane disruption in Escherichia ATCC 25922 at 10 ug/ml incubated for 2 hrs by DAPI and propidium iodide staining based fluorescence microscopy. It counts as functional, organism-based. An outline of the steps: (§2)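 Mid-log bacteria were incubated with 10 μg/mL compound for 2 h at 37 °C, pelleted at 5000 g and washed. Staining used PI (5 μg/mL) then DAPI (10 μg/mL), 15 min on ice. Imaged by fluorescence microscopy with a 100× oil objective; untreated bacteria served as controls.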

The test system of series [7] is Escherichia. The series is described as follows: Induction of cell aggregation of Escherichia ATCC 25922 at 10 ug/ml incubated for 2 hrs by DAPI and propidium iodide staining based fluorescence microscopy. Format: functional, organism-based. An outline of the steps: as §2
For series [8], the system named is Staphylococcus aureus. The series is described as follows: Bactericidal activity against methicillin-resistant Staphylococcus aureus ATCC 33592 at 12.5 to 50 ug/ml measured after 30 mins by colony count based time-kill assay. It counts as functional, organism-based. Put shortly: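 Time-kill: MRSA grown to mid-log in TSB, diluted to 10^6 CFU/mL, exposed to compound at several multiples of MIC for 10 min, 30 min, 1 h and 2 h; samples diluted 10^2–10^4-fold, plated on TSB agar, colonies counted after overnight 37 °C; viability plotted against time; three repeats.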

The test system of series [9] is Escherichia. Description: Bactericidal activity against Escherichia ATCC 25922 at 25 and 50 ug/ml measured after 1 hr by colony count based time-kill assay. It counts as functional, organism-based. An outline of the steps: (§3)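 Time-kill: MRSA and E. coli were grown to mid-log phase in TSB and diluted to 10^6 CFU/mL. Suspensions were exposed to several compound concentrations for 10 min, 30 min, 1 h and 2 h. Samples were diluted 10^2–10^4-fold, plated on TSB agar and incubated overnight at 37 °C. Colonies were counted and plotted against exposure time. Three repeats.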

The subject of series [10] is Escherichia. The series is described as follows: Bactericidal activity against Escherichia ATCC 25922 assessed as reduction bacterial colony count at 25 ug/ml measured after 10 mins to 2 hrs by colony count based time-kill assay. Format: functional. Put shortly: as §3
A short description of series [11]: Stability in presence of 0.1 mg/ml pronase in 100 mM pH 7.8 ammonium bicarbonate buffer at 37 degC assessed as compound degradation after 18 hrs by HPLC method. It counts as physicochemical. The following applies: pH 7.8, 18 h. Put shortly: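 Compound or control peptide AcVQIVYK (1 mg/mL) was incubated 18 h at 37 °C with Pronase in ammonium bicarbonate. Mixtures were dried by speed-vac at 60 °C, redissolved in water and run on analytical RP-HPLC: 5–100% acetonitrile/0.1% TFA gradient over 40 min at 1 mL/min.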

Another series has as its system N2a. The series is described as follows: Cytotoxicity against mouse N2a cells assessed as cell viability after 36 hrs by MTT assay. (In general: Formazan colour is commonly taken as a measure of viable cells.)

≈ marks a conversion by molar mass, not a printed value. Calls of active or inactive are those of the source. Residues, ends and D or L forms follow the SMILES beside them. Where only a bound is given, the exact number is not on record here.

In the case of `NCCCC[C@@H](CN(CC(N)=O)S(=O)(=O)CCN)NC(=O)CN(C[C@H](Cc1ccccc1)NC(=O)CN(C[C@H](Cc1ccccc1)NC(=O)CN(C[C@H](Cc1ccccc1)NC(=O)CN(C[C@H](CCCCN)NC(=O)CN(C[C@H](Cc1ccccc1)NC(=O)CN(C[C@H](Cc1ccccc1)NC(=O)CN(C[C@@H](N)Cc1ccccc1)S(=O)(=O)Cc1ccccc1)S(=O)(=O)CCN)S(=O)(=O)Cc1ccccc1)S(=O)(=O)CCN)S(=O)(=O)Cc1ccccc1)S(=O)(=O)CCN)S(=O)(=O)Cc1ccccc1`, the MIC against Staphylococcus aureus [1] came out at 2 µg/mL (≈ 0.785 µM); in series [2], 2 µg/mL (≈ 0.785 µM); in the series with Enterococcus faecalis, 2 µg/mL (≈ 0.785 µM); against Pseudomonas aeruginosa it was 4 µg/mL (≈ 1.57 µM); with Escherichia [3] it was 4 µg/mL (≈ 1.57 µM). This compound also came in with an HC50 at 1 h in series [4] of 100 µg/mL. Also, the result with Staphylococcus aureus [5], in the series on Escherichia [6], in the series with Escherichia [7], in the series with Staphylococcus aureus [8] and in the series on Escherichia [9] was Active. In addition, the Activity with Escherichia [10] is reported as 1 ×10⁵ CFU/ml. The Stability result in [11] is “Stable”. In the series on N2a, the EC50 was found to be 120 µg/mL (≈ 47.1 µM).

As for `CC(=O)N[C@@H](Cc1ccccc1)CN(CC(=O)N[C@@H](Cc1ccccc1)CN(CC(=O)N[C@@H](Cc1ccccc1)CN(CC(=O)N[C@@H](CCCCN)CN(CC(=O)N[C@@H](Cc1ccccc1)CN(CC(=O)N[C@@H](Cc1ccccc1)CN(CC(=O)N[C@@H](Cc1ccccc1)CN(CC(=O)N[C@@H](CCCCN)CN(CC(N)=O)S(=O)(=O)CCN)S(=O)(=O)Cc1ccccc1)S(=O)(=O)CCN)S(=O)(=O)Cc1ccccc1)S(=O)(=O)CCN)S(=O)(=O)Cc1ccccc1)S(=O)(=O)CCN)S(=O)(=O)Cc1ccccc1`, the MIC against Staphylococcus aureus [1] was determined as 4 µg/mL (≈ 1.55 µM); in [2], 2 µg/mL (≈ 0.773 µM); against Enterococcus faecalis, 2 µg/mL (≈ 0.773 µM); in the series with Pseudomonas aeruginosa it was 6 µg/mL (≈ 2.32 µM); with Escherichia [3], 4 µg/mL (≈ 1.55 µM). The HC50 at 1 h in series [4] came out at 75 µg/mL. For the same compound, in the series on N2a, the EC50 was determined as 80 µg/mL (≈ 30.9 µM).

On to `NCCCC[C@@H](CN(CC(N)=O)S(=O)(=O)CCN)NC(=O)CN(C[C@H](Cc1ccccc1)NC(=O)CN(C[C@H](Cc1ccccc1)NC(=O)CN(C[C@H](Cc1ccccc1)NC(=O)CN(C[C@H](CCCCN)NC(=O)CN(C[C@H](Cc1ccccc1)NC(=O)CN(C[C@@H](N)Cc1ccccc1)S(=O)(=O)CCN)S(=O)(=O)Cc1ccccc1)S(=O)(=O)CCN)S(=O)(=O)Cc1ccccc1)S(=O)(=O)CCN)S(=O)(=O)Cc1ccccc1`, for which the MIC is 3 µg/mL (≈ 1.36 µM) against Staphylococcus aureus [1]; 3 µg/mL (≈ 1.36 µM) in series [2]; above 50 µg/mL against Enterococcus faecalis; 12 µg/mL (≈ 5.45 µM) against Pseudomonas aeruginosa; 12 µg/mL (≈ 5.45 µM) in the series on Escherichia [3]. Also, the 50% haemolytic concentration (HC50) at 1 h in series [4] was above 250 µg/mL.

In the case of `CC(=O)N[C@@H](CC(C)C)CN(CC(=O)N[C@@H](CC(C)C)CN(CC(=O)N[C@@H](CC(C)C)CN(CC(=O)N[C@@H](CCCCN)CN(CC(=O)N[C@@H](CC(C)C)CN(CC(=O)N[C@@H](CC(C)C)CN(CC(=O)N[C@@H](CC(C)C)CN(CC(=O)N[C@@H](CCCCN)CN(CC(N)=O)S(=O)(=O)CCN)S(=O)(=O)CC(C)C)S(=O)(=O)CCN)S(=O)(=O)CC(C)C)S(=O)(=O)CCN)S(=O)(=O)CC(C)C)S(=O)(=O)CCN)S(=O)(=O)CC(C)C`, the MIC was above 50 µg/mL against Staphylococcus aureus [1]; 12 µg/mL (≈ 5.34 µM) in series [2]; above 50 µg/mL against Enterococcus faecalis; 50 µg/mL (≈ 22.2 µM) against Pseudomonas aeruginosa; 25 µg/mL (≈ 11.1 µM) in the series with Escherichia [3]. Besides, the HC50 at 1 h in series [4] was above 250 µg/mL.

For `CC[C@H](C)[C@H](NC(=O)[C@H](CCC(N)=O)NC(=O)[C@@H](NC(C)=O)C(C)C)C(=O)N[C@H](C(=O)N[C@@H](Cc1ccc(O)cc1)C(=O)N[C@@H](CCCCN)C(=O)O)C(C)C` (Ac-VQIVYK-OH), the Stability entry in series [11] is “Unstable”.

In the case of `CC(=O)N[C@@H](Cc1ccccc1)CN(CC(=O)N[C@@H](Cc1ccccc1)CN(CC(=O)N[C@@H](Cc1ccccc1)CN(CC(=O)N[C@@H](Cc1ccccc1)CN(CC(=O)N[C@@H](Cc1ccccc1)CN(CC(=O)N[C@@H](Cc1ccccc1)CN(CC(=O)N[C@@H](Cc1ccccc1)CN(CC(=O)N[C@@H](Cc1ccccc1)CN(CC(N)=O)S(=O)(=O)CCN)S(=O)(=O)CCN)S(=O)(=O)CCN)S(=O)(=O)CCN)S(=O)(=O)CCN)S(=O)(=O)CCN)S(=O)(=O)CCN)S(=O)(=O)CCN`, the MIC was 25 µg/mL (≈ 10.3 µM) against Staphylococcus aureus [1]; 6 µg/mL (≈ 2.46 µM) in series [2]; 50 µg/mL (≈ 20.5 µM) against Enterococcus faecalis; above 50 µg/mL against Pseudomonas aeruginosa; above 50 µg/mL in the series with Escherichia [3]. This compound displayed a concentration for 50% haemolysis (HC50) at 1 h in series [4] above 250 µg/mL.

As a reminder, the MIC is the smallest concentration in the dilution series that meets the test's criterion for growth inhibition. Low values mean inhibition by little substance, high ones a need for much substance. Usually HC50 stands for the concentration that lyses half of the red blood cells. Read a low HC50 as stronger haemolysis. What is called EC50 is the concentration giving half of the maximal effect.
